≈ marks a conversion by molar mass, not a printed value. Calls of active or inactive are those of the source. The calls are words filed in the database; no cut-off is given here.
Legend:
Plasmodium falciparum [1] = test: Antimalarial activity after 48 hrs against chloroquine-sensitive Plasmodium falciparum D6 as LDH activity by Makler method; type: functional, organism-based; settings: D6, 48 h
In short: (§1)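 Parasite lactate dehydrogenase (pLDH) assay adapted from Makler, run in 96-well microplates on two P. falciparum clones, W-2 and D-6 (D-6 chloroquine-sensitive). Chloroquine and artemisinin were positive controls, with DMSO as the vehicle control.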

SK-MEL = test: Cytotoxicity against human SK-MEL cells after 2 to 7 days by neutral red assay; type: functional, cell-based
[2] = Selectivity index, ratio of IC50 of african green monkey (Cercopithecus aethiops) Vero cells to IC50 for chloroquine-resistant Plasmodium falciparum W2; type: toxicity, cell-based; settings: read-out: Ratio IC50
BT-549 = test: Cytotoxicity against human BT549 cells after 2 to 7 days by neutral red assay; type: functional, cell-based
Cryptococcus neoformans [3] = test: Antifungal activity against Cryptococcus neoformans ATCC 90113; type: functional
Plasmodium falciparum [4] = test: Antimalarial activity after 48 hrs against chloroquine-resistant Plasmodium falciparum W2 as LDH activity by Makler method; type: functional, organism-based; settings: W2, 48 h; in short: as §1
[5] = Specific index, ratio of IC50 for human HL60 cells to MIC for LFA1/ICAM1 mediated aggregation in TPA-stimulated human HL60 cells; type: functional, HL-60
In short: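 Ratio of XTT IC50 in HL-60 cells (4 h XTT-PMS read after the aggregation assay) to the microscopic aggregation MIC of PMA (10 ng/mL)-stimulated HL-60 cells scored 16 h after PMA.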

[6] = Selectivity index, ratio of IC50 of african green monkey (Cercopithecus aethiops) Vero cells to IC50 for chloroquine-sensitive Plasmodium falciparum D6; type: toxicity, cell-based; settings: read-out: Ratio IC50
[7] = molecular target: Intercellular adhesion molecule (ICAM-1), Integrin alpha-L/beta-2 (Homo sapiens) (UniProt P20701+P05362+P05107); test: Inhibition of LFA1/ICAM1-mediated aggregation of TPA-stimulated human HL60 cells pretreated 10 mins before TPA challenge measured after 16 hrs of PMA addition by microscopy; type: cell-based; settings: HL-60
In short: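 HL-60 cells at 1 × 10^6 cells/mL preincubated 10 min with sample, then PMA 10 ng/mL added; plates kept in CO2 incubator and aggregation scored microscopically 16 h after PMA; MIC reported; cytochalasin B, anti-LFA-1 and anti-ICAM-1 antibodies as positive controls.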

Staphylococcus aureus [8] = test: Antibacterial activity against methicillin-resistant Staphylococcus aureus ATCC 33591 after 48 hrs by modified well microplate assay; type: functional, organism-based
In short: (§2)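 ATCC strains (C. albicans B311 #90028, C. neoformans #90113, S. aureus #6535, MRSA #33591) were tested in a modified 96-well microplate protocol. […] Amphotericin B and rifampin served as positive controls and DMSO as the negative control.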

KB = test: Cytotoxicity against human KB cells after 2 to 7 days by neutral red assay; type: functional, cell-based
Cryptococcus neoformans [9] = test: Antifungal activity against Cryptococcus neoformans ATCC 90113 after 48 hrs by modified well microplate assay; type: functional, organism-based; in short: as §2
Staphylococcus aureus [10] = test: Antibacterial activity against Staphylococcus aureus ATCC 6535 after 48 hrs by modified well microplate assay; type: functional, organism-based; in short: as §2
SK-OV-3 = test: Cytotoxicity against human SKOV3 cells after 2 to 7 days by neutral red assay; type: functional, cell-based
Candida albicans [11] = test: Antifungal activity against Candida albicans B311 after 48 hrs by modified well microplate assay; type: functional, organism-based; settings: B311, 48 h; in short: as §2
HL-60 = test: Cytotoxicity against human HL60 cells after 16 hrs by XTT/PMS assay; settings: HL-60, 16 h
Plasmodium falciparum [12] = test: Antimalarial activity against chloroquine-sensitive Plasmodium falciparum D6; type: functional, organism-based
In short: (§3)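 In vitro antimalarial screen using the parasite lactate dehydrogenase (pLDH) assay, adapted from Makler et al. and run in 96-well microplates. Two P. falciparum clones were tested: W-2 (chloroquine-resistant) and D-6 (chloroquine-sensitive). Chloroquine and artemisinin served as positive controls and DMSO as the vehicle (negative) control. IC50 values were reported.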

Plasmodium falciparum [13] = test: Antimalarial activity against chloroquine-resistant Plasmodium falciparum W2; type: functional, organism-based; in short: as §3
[14] = Specific index, ratio of IC50 for human HL60 cells to IC50 for LFA1/ICAM1-mediated CFSE-labeled TPA-stimulated human HL60 cell adhesion to ICAM1 expressing human HeLa cells
In short: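 Index = HL-60 XTT IC50 / adhesion IC50. XTT: HL-60 at 1 × 10^6 cells/mL, sample 10 min, then PMA 10 ng/mL for 16 h; then XTT 1 mg/mL with 25 µM PMS for 4 h at 37 °C, A450 (ref 630). Adhesion: CFSE-labeled HL-60 on confluent HeLa monolayers, PMA 50 ng/mL, 45 min at 37 °C; nonadherent cells washed off, remainder lysed in 1% Triton X-100, fluorescence ex 496/em 519 nm.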

[15] = molecular target: Intercellular adhesion molecule (ICAM-1), Integrin alpha-L/beta-2 (Homo sapiens, UniProt P05107+P05362+P20701); test: Inhibition of LFA1/ICAM1-mediated CFSE-labeled TPA-stimulated human HL60 cell adhesion to ICAM1 expressing human HeLa cells after 45 mins by fluorescence analysis; type: cell-based
In short: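 CFSE-labelled HL-60 cells plus sample added onto confluent ICAM-1-expressing HeLa monolayers with PMA 50 ng/mL; 45 min at 37 °C in CO2 incubator; nonadherent cells washed off, remainder lysed in 1% Triton X-100; fluorescence at ex 496/em 519 nm; anti-ICAM-1 antibody and cytochalasin B positive controls.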

Candida albicans [16] = test: Antifungal activity against Candida albicans B311; type: functional
[17] = Staphylococcus aureus, ATCC 33591, 48 h, read-out: IC50
[18] = Cryptococcus neoformans, ATCC 90113, 48 h
[19] = Cryptococcus neoformans, ATCC 90113, 48 h, read-out: IC50
[20] = Staphylococcus aureus, ATCC 6535, 48 h
[21] = Staphylococcus aureus, ATCC 6535, 48 h, read-out: IC50
[22] = Homo sapiens, BT-549, read-out: IC50
[23] = Homo sapiens, KB, read-out: IC50
[24] = Staphylococcus aureus, ATCC 33591, 48 h

Intercellular adhesion molecule (ICAM-1), Integrin alpha-L/beta-2, sequence (P20701 whole entry): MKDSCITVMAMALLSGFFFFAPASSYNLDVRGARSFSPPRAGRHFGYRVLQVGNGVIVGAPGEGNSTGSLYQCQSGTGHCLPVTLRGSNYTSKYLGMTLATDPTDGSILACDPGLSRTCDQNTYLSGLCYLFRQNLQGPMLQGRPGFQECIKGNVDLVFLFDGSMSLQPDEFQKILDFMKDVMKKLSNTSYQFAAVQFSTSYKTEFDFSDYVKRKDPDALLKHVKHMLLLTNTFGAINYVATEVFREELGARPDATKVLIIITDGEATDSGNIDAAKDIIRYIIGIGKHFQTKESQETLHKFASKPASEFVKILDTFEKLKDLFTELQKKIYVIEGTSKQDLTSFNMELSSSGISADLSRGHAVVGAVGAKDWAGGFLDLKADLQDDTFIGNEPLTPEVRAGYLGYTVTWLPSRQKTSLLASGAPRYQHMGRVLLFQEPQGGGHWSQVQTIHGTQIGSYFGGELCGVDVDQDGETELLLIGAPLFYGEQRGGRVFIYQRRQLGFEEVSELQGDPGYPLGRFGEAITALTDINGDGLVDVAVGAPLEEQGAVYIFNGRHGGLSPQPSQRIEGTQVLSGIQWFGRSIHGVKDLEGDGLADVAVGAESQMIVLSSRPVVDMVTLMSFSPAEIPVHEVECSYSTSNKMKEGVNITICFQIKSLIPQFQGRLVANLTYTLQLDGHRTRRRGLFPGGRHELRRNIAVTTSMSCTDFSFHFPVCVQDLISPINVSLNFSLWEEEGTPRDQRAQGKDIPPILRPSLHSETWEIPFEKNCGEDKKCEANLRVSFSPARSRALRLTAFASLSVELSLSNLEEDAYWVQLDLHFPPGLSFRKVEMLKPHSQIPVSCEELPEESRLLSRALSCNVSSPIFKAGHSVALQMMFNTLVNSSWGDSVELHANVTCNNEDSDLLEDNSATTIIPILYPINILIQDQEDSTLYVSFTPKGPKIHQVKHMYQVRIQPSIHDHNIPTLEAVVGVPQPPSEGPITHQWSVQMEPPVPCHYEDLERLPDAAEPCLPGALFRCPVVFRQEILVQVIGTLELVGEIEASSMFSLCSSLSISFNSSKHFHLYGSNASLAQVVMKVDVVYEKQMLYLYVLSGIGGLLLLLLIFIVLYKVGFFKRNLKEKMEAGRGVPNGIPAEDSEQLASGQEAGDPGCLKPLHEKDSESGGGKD
Intercellular adhesion molecule (ICAM-1), Integrin alpha-L/beta-2, sequence (P05362 whole entry): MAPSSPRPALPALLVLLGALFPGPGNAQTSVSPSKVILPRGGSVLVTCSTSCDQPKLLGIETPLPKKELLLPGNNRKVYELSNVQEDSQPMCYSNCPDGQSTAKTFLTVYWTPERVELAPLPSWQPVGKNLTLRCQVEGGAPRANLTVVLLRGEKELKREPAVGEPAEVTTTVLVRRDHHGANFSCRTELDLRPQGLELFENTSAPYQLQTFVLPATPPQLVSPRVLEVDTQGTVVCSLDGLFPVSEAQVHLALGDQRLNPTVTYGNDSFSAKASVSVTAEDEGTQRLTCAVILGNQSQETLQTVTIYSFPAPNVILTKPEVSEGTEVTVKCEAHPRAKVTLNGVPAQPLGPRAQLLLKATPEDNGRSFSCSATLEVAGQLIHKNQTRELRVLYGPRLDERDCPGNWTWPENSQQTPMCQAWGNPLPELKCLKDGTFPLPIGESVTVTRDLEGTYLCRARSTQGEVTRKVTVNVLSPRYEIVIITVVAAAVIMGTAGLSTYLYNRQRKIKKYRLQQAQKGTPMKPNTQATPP
Intercellular adhesion molecule (ICAM-1), Integrin alpha-L/beta-2, sequence (P05107 whole entry): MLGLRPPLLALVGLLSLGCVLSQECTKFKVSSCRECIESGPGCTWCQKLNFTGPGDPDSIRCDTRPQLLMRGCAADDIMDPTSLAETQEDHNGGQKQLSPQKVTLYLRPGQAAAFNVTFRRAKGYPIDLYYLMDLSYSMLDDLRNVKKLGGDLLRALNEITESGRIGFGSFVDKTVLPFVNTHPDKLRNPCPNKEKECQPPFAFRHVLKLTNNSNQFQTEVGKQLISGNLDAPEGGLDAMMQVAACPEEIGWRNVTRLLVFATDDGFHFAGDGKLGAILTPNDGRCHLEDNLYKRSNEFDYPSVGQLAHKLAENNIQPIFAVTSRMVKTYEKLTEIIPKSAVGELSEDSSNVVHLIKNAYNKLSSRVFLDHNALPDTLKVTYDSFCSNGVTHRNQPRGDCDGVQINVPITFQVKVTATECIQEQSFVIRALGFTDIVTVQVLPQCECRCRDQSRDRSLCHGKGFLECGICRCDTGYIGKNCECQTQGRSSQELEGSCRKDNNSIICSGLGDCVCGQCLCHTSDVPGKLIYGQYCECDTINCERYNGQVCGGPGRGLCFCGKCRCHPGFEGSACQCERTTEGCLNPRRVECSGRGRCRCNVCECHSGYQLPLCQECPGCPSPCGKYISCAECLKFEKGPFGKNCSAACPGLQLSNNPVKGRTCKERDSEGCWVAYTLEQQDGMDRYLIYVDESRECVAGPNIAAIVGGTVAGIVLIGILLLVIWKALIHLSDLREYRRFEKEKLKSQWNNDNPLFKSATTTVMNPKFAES

Compound	IC50 (Plasmodium falciparum [1])	IC50 (SK-MEL)	selectivity ratio [2]	IC50 (Plasmodium falciparum [4])	selectivity ratio [6]	MIC [7]	IC50 (Cryptococcus neoformans [9]; [19])	IC50 (SK-OV-3)	IC50 (Candida albicans [11])	MIC (Candida albicans [11])	IC50 (HL-60)	IC50 (BT-549; [22])	IC50 (KB; [23])	other results
COc1cnc2c3c(nccc13)C(=O)c1ccccc1-2	0.28 µg/mL (≈ 1.07 µM)	> 10 µg/mL	> 50	0.095 µg/mL (≈ 0.362 µM)	> 17	12.5 µg/mL (≈ 47.7 µM)	0.65 µg/mL (≈ 2.48 µM)	> 10 µg/mL	3 µg/mL (≈ 11.4 µM)	20 µg/mL (≈ 76.3 µM)	7.2 µg/mL (≈ 27.5 µM)			IC50 (BT-549; bt-549): Not Active; MIC (Cryptococcus neoformans [3]): 0.78 µg/mL (≈ 2.97 µM); Ratio [5]: 0.6; IC50 (Staphylococcus aureus [8]; [17]): 20 µg/mL (≈ 76.3 µM); IC50 (KB; kb): Not Active; MIC (Cryptococcus neoformans [9]; [18]): 3.12 µg/mL (≈ 11.9 µM); MIC (Staphylococcus aureus [10]; [20]): 25 µg/mL (≈ 95.3 µM); IC50 (Staphylococcus aureus [10]; [21]): 15 µg/mL (≈ 57.2 µM)
COc1c2c3c(ccnc3c3ccccc13)C(=O)C(=O)N2C	0.55 µg/mL (≈ 1.88 µM)	2 µg/mL (≈ 6.84 µM)	> 17	0.28 µg/mL (≈ 0.958 µM)	> 8.7		50 µg/mL (≈ 171 µM)	5 µg/mL (≈ 17.1 µM)	9 µg/mL (≈ 30.8 µM)	50 µg/mL (≈ 171 µM)		> 10 µg/mL	> 10 µg/mL	IC50 (Staphylococcus aureus [8]): Not Active; MIC (Staphylococcus aureus [8]): inactive; IC50 (Staphylococcus aureus [10]): Not Active; MIC (Staphylococcus aureus [10]): inactive
C[C@@H]1[C@H](O)[C@@H](C)/C=C/C=C/C=C/C=C/C=C/C=C/C=C/[C@H](O[C@@H]2O[C@H](C)[C@@H](O)[C@H](N)[C@@H]2O)C[C@@H]2O[C@](O)(C[C@@H](O)C[C@@H](O)[C@H](O)CC[C@@H](O)C[C@@H](O)CC(=O)O[C@H]1C)C[C@H](O)[C@H]2C(=O)O [AMPHOTERICIN B]							0.045 µg/mL (≈ 0.0487 µM)		0.011 µg/mL (≈ 0.0119 µM)	0.02 µg/mL (≈ 0.0216 µM)				IC50 (Staphylococcus aureus [8]): Not Active; MIC (Staphylococcus aureus [8]): inactive; MIC (Cryptococcus neoformans [9]; [18]): 0.156 µg/mL (≈ 0.169 µM); IC50 (Staphylococcus aureus [10]): Not Active; MIC (Staphylococcus aureus [10]): inactive
C[C@@H]1CC[C@H]2[C@@H](C)C(=O)O[C@@H]3O[C@@]4(C)CC[C@@H]1[C@]32OO4 [ARTEMISININ]	0.005 µg/mL (≈ 0.0177 µM)		> 1080	0.0044 µg/mL (≈ 0.0156 µM)	> 952									IC50 (Plasmodium falciparum [12]): 1.8 ng/mL (≈ 0.00638 µM); IC50 (Plasmodium falciparum [13]): 0.5 ng/mL (≈ 0.00177 µM)
C=C1[C@@H](C)[C@H]2[C@H](Cc3ccccc3)NC(=O)[C@]23OC(=O)/C=C/[C@H](O)CCC[C@@H](C)C/C=C/[C@H]3[C@@H]1O [CYTOCHALASIN B]						0.39 µg/mL (≈ 0.813 µM)					> 30 µg/mL			Ratio IC50 [14]: >120; Ratio [5]: 76.9; IC50 [15]: 521 nM
COc1cccc2c1C(=O)c1c(O)c3c(c(O)c1C2=O)C[C@@](O)(C(=O)CO)C[C@@H]3O[C@H]1C[C@H](N)[C@H](O)[C@H](C)O1 [DOXORUBICIN]		< 1.1 µg/mL						< 1.1 µg/mL				< 1.1 µg/mL	< 1.1 µg/mL	
O=c1[nH]cc(F)c(=O)[nH]1 [FLUOROURACIL]		6.3 µg/mL (≈ 48.4 µM)						> 10 µg/mL					> 10 µg/mL	IC50 (BT-549; bt-549): Not Active
COc1ccc2c(OC)c3c4c(ccnc4c2c1)C(=O)C(=O)N3C [HADRANTHINE A]	0.12 µg/mL (≈ 0.372 µM)	> 10 µg/mL	> 40	0.12 µg/mL (≈ 0.372 µM)	> 40			> 10 µg/mL	4.5 µg/mL (≈ 14 µM)	20 µg/mL (≈ 62.1 µM)		> 10 µg/mL		IC50 (Staphylococcus aureus [8]): Not Active; MIC (Staphylococcus aureus [8]): inactive; IC50 (KB; kb): Not Active; IC50 (Cryptococcus neoformans [9]): Not Active; MIC (Cryptococcus neoformans [9]): inactive; IC50 (Staphylococcus aureus [10]): Not Active; MIC (Staphylococcus aureus [10]): inactive
COc1c2c3c(ccnc3c3ccccc13)C(=O)C(=O)N2 [HADRANTHINE B]		3 µg/mL (≈ 10.8 µM)				4.2 µg/mL (≈ 15.1 µM)		3.6 µg/mL (≈ 12.9 µM)			> 12.5 µg/mL	6.6 µg/mL (≈ 23.7 µM)	6.4 µg/mL (≈ 23 µM)	Ratio IC50 [5]: 3
CO[C@H]1/C=C/O[C@@]2(C)Oc3c(C)c(O)c4c(O)c(c(/C=N/N5CCN(C)CC5)c(O)c4c3C2=O)NC(=O)/C(C)=C\C=C\[C@H](C)[C@H](O)[C@@H](C)[C@@H](O)[C@@H](C)[C@H](OC(C)=O)[C@@H]1C [RIFAMPIN]														MIC (Staphylococcus aureus [8]; [24]): 0.312 µg/mL (≈ 0.38 µM); IC50 (Staphylococcus aureus [8]; [17]): 0.0025 µg/mL (≈ 0.00304 µM); MIC (Staphylococcus aureus [10]; [20]): 0.02 µg/mL (≈ 0.0243 µM); IC50 (Staphylococcus aureus [10]; [21]): 0.01 µg/mL (≈ 0.0122 µM)
O=C1c2ccccc2-c2nccc3ccnc1c23 [SAMPANGINE]	0.42 µg/mL (≈ 1.81 µM)	0.37 µg/mL (≈ 1.59 µM)	> 70	0.068 µg/mL (≈ 0.293 µM)	> 11	< 0.15 µg/mL	0.15 µg/mL (≈ 0.646 µM)	4.1 µg/mL (≈ 17.7 µM)	0.15 µg/mL (≈ 0.646 µM)	0.39 µg/mL (≈ 1.68 µM)	2 µg/mL (≈ 8.61 µM)	6.4 µg/mL (≈ 27.6 µM)	5.3 µg/mL (≈ 22.8 µM)	Ratio IC50 [14]: <0.2; Ratio [5]: >13.3; IC50 [15]: > 43100 nM; MIC (Candida albicans [16]): 1.56 µg/mL (≈ 6.72 µM); MIC (Staphylococcus aureus [8]; [24]): 12.5 µg/mL (≈ 53.8 µM); IC50 (Staphylococcus aureus [8]; [17]): 9 µg/mL (≈ 38.8 µM); MIC (Cryptococcus neoformans [9]; [18]): 0.78 µg/mL (≈ 3.36 µM); IC50 (Staphylococcus aureus [10]; [21]): 5.5 µg/mL (≈ 23.7 µM)
